Data: ChEMBL document CHEMBL2057069, “Benzoxazole and benzothiazole amides as novel pharmacokinetic enhancers of HIV protease inhibitors” (Bioorg Med Chem Lett, 2012)
Active and inactive are the calls of the source. No cut-off for these calls is given here.

Tests used:
[1] = Tmax in rat at 10 mg/kg, po administered as single dose; type: ADME, organism-based; parameters: dose 10 mg/kg, route oral; conditions: in vivo
Procedure, shortened: (§1)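 Single oral dose of 10 mg/kg given to rats and dogs, n = 3 per species. Plasma Cmax, Tmax, AUC0–∞ and absolute oral bioavailability were derived from the plasma profiles.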

[2] = AUC (0 to infinity) in dog at 10 mg/kg, po administered as single dose; type: ADME, organism-based, Canis lupus familiaris; parameters: time infinity, dose 10 mg/kg, route oral; conditions: plasma; procedure, shortened: as §1
[3] = Cmax in dog at 10 mg/kg, po administered as single dose; type: ADME, organism-based, Canis lupus familiaris; parameters: dose 10 mg/kg, route oral; conditions: in vivo; procedure, shortened: as §1
[4] = Apparent permeability across human Caco2 cells at 10 uM at pH 5.5 after 60 mins; type: ADME, cell-based; conditions: Caco-2, pH 5.5
Procedure, shortened: (§2)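 Caco-2 monolayers were exposed to compound at 10 µM and sampled after 60 min of incubation, at pH 5.5 or pH 7.4. Apparent permeability was measured in the absorptive and secretory directions, with efflux expressed as the secretory/absorptive ratio.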

[5] = AUC (0 to infinity) in dog at 7.5 mg/kg, po; type: ADME, organism-based, Canis lupus familiaris; parameters: time infinity, dose 7.5 mg/kg, route oral; conditions: plasma
Procedure, shortened: (§3)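 Drug–drug interaction study in dogs, n = 3. The booster was given orally at 7.5 mg/kg as a PEG400 solution, 5 min before oral darunavir at 30 mg/kg. Darunavir plasma Cmax and AUC0–∞ were measured, with fold increase calculated against darunavir dosed alone.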

[6] = Drug metabolism in dog hepatocytes at 2 uM after 2 hrs; type: ADME, cell-based, Canis lupus familiaris, Hepatocyte; conditions: read-out: Drug metabolism
[7] = Tmax in dog at 10 mg/kg, po administered as single dose; type: ADME, organism-based, Canis lupus familiaris; parameters: dose 10 mg/kg, route oral; conditions: in vivo; procedure, shortened: as §1
[8] = Efflux ratio of apparent permeability of the compound from basal to apical to apical to basal side of human Caco2 cells at 10 uM at pH 5.5 after 60 mins; type: ADME, cell-based; conditions: Caco-2, pH 5.5
Procedure, shortened: (§4)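 Caco-2 monolayers; test compound at 10 µM; apparent permeability measured in secretory and absorptive directions at pH 5.5 and at pH 7.4, read after 60 min incubation; transport polarity taken as P_secretory/P_absorptive.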

[9] = test system: Human immunodeficiency virus 1; assay: Antiviral activity against wild type HIV1 3B infected in human MT4 LTR-EGFP cells by EGFP reporter gene assay; type: functional, organism-based; conditions: Human immunodeficiency virus 1, 3B
[10] = Efflux ratio of apparent permeability of the compound from basal to apical to apical to basal side of human Caco2 cells at 10 uM at pH 7.4 after 60 mins; type: ADME, cell-based; conditions: Caco-2, pH 7.4; procedure, shortened: as §4
[11] = Absolute oral bioavailability in rat at 10 mg/kg administered as single dose; type: ADME, organism-based; conditions: in vivo; procedure, shortened: as §1
Canis familiaris [12] = assay: Enhancement of darunavir Cmax in dog at 7.5 mg/kg, po administered 5 mins prior to darunavir co-administration; type: ADME, organism-based, Canis lupus familiaris; parameters: dose 7.5 mg/kg, route oral; conditions: in vivo
[13] = AUC (0 to infinity) in rat at 10 mg/kg, po administered as single dose; type: ADME, organism-based; parameters: time infinity, dose 10 mg/kg, route oral; conditions: plasma
[14] = Cmax in dog at 7.5 mg/kg, po; type: ADME, organism-based, Canis lupus familiaris; parameters: dose 7.5 mg/kg, route oral; conditions: in vivo; procedure, shortened: as §3
Homo sapiens = species on record: Homo sapiens; assay: Inhibition of P-glycoprotein using taxol as substrate
Canis familiaris [15] = assay: Enhancement of darunavir AUC (0 to infinity) in dog at 7.5 mg/kg, po administered 5 mins prior to darunavir co-administration; type: ADME, organism-based, Canis lupus familiaris; parameters: dose 7.5 mg/kg, route oral; conditions: in vivo
Cytochrome P450 3A4 = Cytochrome P450 3A4 (Homo sapiens, UniProt P08684); assay: Inhibition of CYP3A4 in human liver microsomes using midazolam as substrate after 10 mins by LC/MS/MS analysis
Sequence of Cytochrome P450 3A4 (P08684 whole entry): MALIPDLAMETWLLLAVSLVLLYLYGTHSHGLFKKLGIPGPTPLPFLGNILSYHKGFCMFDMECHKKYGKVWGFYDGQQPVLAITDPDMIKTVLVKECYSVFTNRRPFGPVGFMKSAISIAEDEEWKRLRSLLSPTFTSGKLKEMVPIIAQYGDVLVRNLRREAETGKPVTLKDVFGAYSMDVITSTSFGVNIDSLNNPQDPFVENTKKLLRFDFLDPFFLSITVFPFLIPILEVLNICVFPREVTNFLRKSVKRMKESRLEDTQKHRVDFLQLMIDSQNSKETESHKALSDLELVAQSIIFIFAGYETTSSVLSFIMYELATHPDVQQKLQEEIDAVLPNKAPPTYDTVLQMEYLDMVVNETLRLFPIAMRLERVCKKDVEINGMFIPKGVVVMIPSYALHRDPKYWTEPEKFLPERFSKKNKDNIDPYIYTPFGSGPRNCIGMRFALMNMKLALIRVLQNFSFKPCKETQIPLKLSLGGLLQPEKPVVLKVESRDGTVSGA

[16] = Cmax in rat at 10 mg/kg, po administered as single dose; type: ADME, organism-based; parameters: dose 10 mg/kg, route oral; conditions: in vivo; procedure, shortened: as §1
[17] = Apparent permeability across human Caco2 cells at 10 uM at pH 7.4 after 60 mins; type: ADME, cell-based; conditions: Caco-2, pH 7.4; procedure, shortened: as §2
[18] = Absolute oral bioavailability in dog at 10 mg/kg administered as single dose; type: ADME, organism-based, Canis lupus familiaris; conditions: in vivo; procedure, shortened: as §1

Tmax [1]: 30 min
AUC(0-inf) [2]: 200 ng·h/mL
Cmax [3]: 140 ng/mL
Papp at 1 h, 10 µM [4]: 0.52 ×10⁻⁶ cm/s
AUC(0-inf) [5]: 6480 ng·h/mL
metabolised at 2 h, 2 µM [6]: 12%
Tmax [7]: 60 min
efflux ratio at 1 h, 10 µM [8]: 26
EC50 [9]: 76 µM
efflux ratio at 1 h, 10 µM [10]: 22
bioavailability [11]: 0.82%
fold change (FC) (Canis familiaris [12]): 1.8
AUC(0-inf) [13]: 10 ng·h/mL
Cmax [14]: 2300 ng/mL
inhibition (Homo sapiens): Active
fold change (FC) (Canis familiaris [15]): 4.7
IC50 (Cytochrome P450 3A4): 0.019 µM
Cmax [16]: 10 ng/mL
Papp at 1 h, 10 µM [17]: 1.2 ×10⁻⁶ cm/s
bioavailability [18]: 1.37%
Structure (SMILES): CC(C)CN(C[C@@H](O)[C@H](Cc1ccccc1)NC(=O)OCc1cncs1)C(=O)c1ccc2nc(N)sc2c1
